Laboratory results taken from ChEMBL document CHEMBL3734696, “Discovery of novel 5-fluoro-N(2),N(4)-diphenylpyrimidine-2,4-diamines as potent inhibitors against CDK2 and CDK9” (Medchemcomm, 2015).

Assays:
A549 = experiment: Antiproliferative activity against human A549 cells after 3 days by SRB method; assay type: functional; details: A549, 72 h
Procedure, shortened: (§1)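 Freshly trypsinized cells seeded at 1500–7500 per well with compound added from DMSO-diluted stock. After 3 days, attached cells fixed with cold 50% TCA, stained with 0.4% SRB, and bound dye solubilized. Value is the mean of three independent determinations.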

[1] = Antiproliferative activity against human DU145 cells after 3 days by SRB method; assay type: functional; details: DU-145, 72 h; procedure, shortened: as §1
[2] = Antiproliferative activity against human KBVIN cells after 3 days by SRB method; assay type: functional; details: 72 h; procedure, shortened: as §1
CDK9/cyclin T1 = CDK9/cyclin T1 (Homo sapiens, UniProt P50750); experiment: Inhibition of CDK9/Cyclin-T1 (unknown origin) using UlightCFFKNIVTPRTPPPSQGK-amide substrate after 90 mins by […]; assay type: protein-complex assay
Chain of CDK9/cyclin T1 (O60563 whole entry): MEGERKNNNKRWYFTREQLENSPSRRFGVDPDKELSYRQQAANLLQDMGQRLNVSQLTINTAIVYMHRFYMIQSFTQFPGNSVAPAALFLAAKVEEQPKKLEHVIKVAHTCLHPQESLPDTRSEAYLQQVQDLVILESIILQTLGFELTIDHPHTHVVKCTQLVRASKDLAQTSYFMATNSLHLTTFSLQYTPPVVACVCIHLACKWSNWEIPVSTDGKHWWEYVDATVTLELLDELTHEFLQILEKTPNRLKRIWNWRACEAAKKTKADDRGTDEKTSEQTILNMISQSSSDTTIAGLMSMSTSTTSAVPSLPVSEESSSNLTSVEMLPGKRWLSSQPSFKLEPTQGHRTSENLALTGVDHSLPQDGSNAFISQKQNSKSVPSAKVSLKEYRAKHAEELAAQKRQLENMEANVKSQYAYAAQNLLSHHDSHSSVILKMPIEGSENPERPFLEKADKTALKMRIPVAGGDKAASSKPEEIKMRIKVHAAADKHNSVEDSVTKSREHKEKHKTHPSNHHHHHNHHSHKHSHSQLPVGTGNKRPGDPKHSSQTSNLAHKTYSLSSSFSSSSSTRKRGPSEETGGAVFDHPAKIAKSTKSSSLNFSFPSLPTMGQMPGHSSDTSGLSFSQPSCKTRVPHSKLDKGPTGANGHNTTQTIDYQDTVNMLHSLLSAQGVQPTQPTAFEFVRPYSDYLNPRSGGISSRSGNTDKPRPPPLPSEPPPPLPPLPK
Chain of CDK9/cyclin T1 (P50750 whole entry): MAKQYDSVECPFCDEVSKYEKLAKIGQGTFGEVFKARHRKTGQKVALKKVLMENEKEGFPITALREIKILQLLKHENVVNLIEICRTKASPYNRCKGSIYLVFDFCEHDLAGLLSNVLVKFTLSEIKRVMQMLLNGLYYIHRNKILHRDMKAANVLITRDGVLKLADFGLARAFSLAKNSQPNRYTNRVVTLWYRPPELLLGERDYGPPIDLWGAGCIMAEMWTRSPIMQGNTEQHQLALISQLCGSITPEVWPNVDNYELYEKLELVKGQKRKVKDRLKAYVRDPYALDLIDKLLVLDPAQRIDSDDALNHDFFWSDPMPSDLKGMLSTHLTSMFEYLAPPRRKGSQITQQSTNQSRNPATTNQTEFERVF

[3] = test system: Human immunodeficiency virus 1; experiment: Antiviral activity against Human immunodeficiency virus 1 NL 4-3 infected in MT4 cells measured on day 4 post infection by p24 assay; assay type: functional, organism-based; details: Human immunodeficiency virus 1, NL 4-3, MT4, 96 h
MT4 = experiment: Cytotoxicity against human MT4 cells; assay type: cell-based
[4] = Therapeutic index, ratio of IC50 for human MT4 cells to EC50 for Human immunodeficiency virus 1 NL 4-3; assay type: cell-based; details: read-out: Ratio IC50/EC50
[5] = target: Cyclin-dependent kinase 2/cyclin E1 (Homo sapiens, UniProt P24941); experiment: Inhibition of CDK2/cyclin E1 (unknown origin) expressed in Sf9 insect cells using UlightCFFKNIVTPRTPPPSQGK-amide substrate after 15 mins by […]

Row | Compound | GI50 (A549) [µM] | GI50 [1] [µM] | GI50 [2] [µM] | IC50 (CDK9/cyclin T1) [µM] | EC50 [3] [µM] | IC50 (MT4) [µM] | selectivity ratio [4] | IC50 [5] [µM]
1 | O=C(Nc1cc(Cl)cc(Cl)c1)c1cccc(Nc2ncc(F)c(Nc3ccc(F)cc3)n2)c1 | 17.4 | 17.5 | 20.7 | – | – | – | – | –
2 | Fc1cnc(Nc2cccc(N3CCOCC3)c2)nc1Nc1c(F)cccc1F | 1.09 | 4.24 | > 10 | 0.33 | 1.37 | 10.2 | 7.45 | 5.85
3 | O=C(Nc1ccc(C(F)(F)F)cc1)c1cccc(Nc2ncc(F)c(Nc3ccc(F)cc3)n2)c1 | > 10 | > 10 | > 10 | – | – | – | – | –
4 | COc1ccc(NC(=O)c2cccc(Nc3ncc(F)c(Nc4ccc(F)cc4)n3)c2)cc1 | 11 | > 10 | 15.7 | – | – | – | – | –
5 | CC(=O)N1CCCN(C(=O)c2cccc(Nc3ncc(F)c(Nc4ccc(F)cc4)n3)c2)CC1 | 9.96 | 15.7 | 16.7 | 15.6 | 7.08 | – | 2.18 | 60.6
6 | CN(C)c1ccc(C(=O)Nc2cccc(Nc3ncc(F)c(Nc4ccc(F)cc4)n3)c2)cc1 | > 10 | > 10 | > 10 | – | – | – | – | –
7 | COc1ccc(N2CCN(C)CC2)cc1Nc1ncc(F)c(Nc2ccc(F)cc2)n1 | 1.13 | 0.91 | 0.91 | > 10 | – | – | – | > 10
8 | CN1CCC(C(=O)Nc2cccc(Nc3ncc(F)c(Nc4ccc(F)cc4)n3)c2)CC1 | 1.33 | 1.15 | 11.9 | 2.45 | – | – | – | 1.24
9 | CN1CCN(C(=O)c2cccc(Nc3ncc(F)c(Nc4ccc(F)cc4)n3)c2)CC1 | 9.07 | 10.9 | 12.3 | 11.3 | – | – | – | 22.1
10 | O=C(NCCO)c1cccc(Nc2ncc(F)c(Nc3ccc(F)cc3)n2)c1 | 11.8 | 13.4 | 21.4 | – | – | – | – | –
11 | COc1cc(NC(=O)c2cccc(Nc3ncc(F)c(Nc4ccc(F)cc4)n3)c2)cc(OC)c1 | 13.8 | 13.7 | 12.7 | – | – | – | – | –
12 | COc1ccc(N2CCOCC2)cc1Nc1ncc(F)c(Nc2ccc(F)cc2)n1 | 18.3 | > 10 | > 10 | – | – | – | – | –
13 | COCC(=O)Nc1cccc(Nc2ncc(F)c(Nc3ccc(F)cc3)n2)c1 | 2.05 | 4.46 | 3.94 | 2.02 | – | – | – | 3.27
14 | O=C(Nc1ccc2c(c1)OCO2)c1cccc(Nc2ncc(F)c(Nc3ccc(F)cc3)n2)c1 | 12.9 | 11.6 | 12 | – | – | – | – | –
15 | CS(=O)(=O)N1CCN(C(=O)c2cccc(Nc3ncc(F)c(Nc4ccc(F)cc4)n3)c2)CC1 | 12.2 | 17.9 | > 10 | – | – | – | – | –
16 | O=C(Nc1cccc(Nc2ncc(F)c(Nc3ccc(F)cc3)n2)c1)c1ccncc1 | 1.65 | 4.33 | 4.57 | 2.57 | – | – | – | 15.3
17 | O=C(Nc1cccc(Nc2ncc(F)c(Nc3ccc(F)cc3)n2)c1)c1cccc([N+](=O)[O-])c1 | 7.25 | 12.6 | 11.3 | – | – | – | – | –
18 | O=C(Nc1nccs1)c1cccc(Nc2ncc(F)c(Nc3ccc(F)cc3)n2)c1 | > 10 | > 10 | > 10 | – | – | – | – | –
19 | CN(C)CCNC(=O)c1cccc(Nc2ncc(F)c(Nc3ccc(F)cc3)n2)c1 | 1.45 | 4.34 | 7.26 | 1.72 | – | – | – | 4.65
20 | O=C(c1cccc(Nc2ncc(F)c(Nc3ccc(F)cc3)n2)c1)N1CCCCC1 | 13.2 | 13 | 13.8 | – | – | – | – | –
21 | Cn1ccnc1NC(=O)c1cccc(Nc2ncc(F)c(Nc3ccc(F)cc3)n2)c1 | 10.1 | 15.1 | 13.1 | – | – | – | – | –
22 | O=C(Nc1cccc(Nc2ncc(F)c(Nc3ccc(F)cc3)n2)c1)c1cnccn1 | 10.3 | 26.4 | 20.1 | – | – | – | – | –
23 | O=C(Nc1ccccn1)c1cccc(Nc2ncc(F)c(Nc3ccc(F)cc3)n2)c1 | 15.3 | 15.1 | 13.7 | – | – | – | – | –
24 | Fc1cnc(Nc2cccc(N3CCOCC3)c2)nc1Nc1cc(Cl)cc(Cl)c1 | 11.6 | > 10 | 22.5 | – | – | – | – | –
25 | O=C(Nc1ccc(N2CCOCC2)cc1)c1cccc(Nc2ncc(F)c(Nc3ccc(F)cc3)n2)c1 | > 10 | > 10 | > 10 | – | – | – | – | –
26 | O=C(c1cccc(Nc2ncc(F)c(Nc3ccc(F)cc3)n2)c1)N1CCOCC1 | 11.2 | 11.9 | 13.1 | – | – | – | – | –
27 | O=C(Nc1cccc(Nc2ncc(F)c(Nc3ccc(F)cc3)n2)c1)c1ccccc1 | 37.8 | > 10 | > 10 | – | – | – | – | –
28 | Fc1cnc(Nc2cccc(N3CCOCC3)c2)nc1Nc1ccc(Cl)c(Cl)c1 | 12 | > 10 | > 10 | – | – | – | – | –
29 | Fc1ccc(Nc2nc(Nc3cccc(N4CCOCC4)c3)ncc2F)cc1 | 3.83 | > 10 | > 10 | – | – | – | – | –
30 | CN1CC[C@H](c2c(O)cc(O)c3c(=O)cc(-c4ccccc4Cl)oc23)[C@H](O)C1 [ALVOCIDIB] | 0.14 | 0.15 | 0.18 | – | 0.015 | 0.067 | – | –
